inhibition, IC50 and Activity data for eleven compounds are collected here from ChEMBL document CHEMBL3870311, “Synthesis and biological evaluation of C1-O-substituted-3-(3-butylamino-2-hydroxy-propoxy)-xanthen-9-one as topoisomerase IIα catalytic inhibitors” (Eur J Med Chem, 2016).

pIC50: −log10 of the molar value. Calls of active or inactive are those of the source. The calls are words filed in the database; no cut-off is given here.

Data set [1] concerns the target T1, DNA topoisomerase 2-alpha (Homo sapiens, UniProt P11388). Kind of data set: Inhibition of topoisomerase-2 alpha catalytic activity in human T47D cells assessed as increase in free topoisomerase-2 alpha level at 50 uM after 2 hrs by Western blot method. In kind it is cell-based. The essentials:
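T47D cells (2 x 10^5 per well) seeded overnight, treated 2 h at 37 °C with 50 µM compound or etoposide in serum-free RPMI. Harvested cells washed in PBS, lysed in 62.5 mM Tris-HCl pH 6.8, 1 mM EDTA, 2% SDS with sonication; cleared supernatant run on 10% SDS-PAGE and free topo IIα detected by Western blot.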
On the technique in general: Immunoblotting shows a protein as a band on a membrane.

Data set [2] is described as follows: Cytotoxicity against human HeLa cells assessed as reduction in cell growth after 72 hrs by CCK8 assay. In kind it is functional, cell-based. The essentials: (§1)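 Cells (2~4 x 10^4 per well) seeded overnight in media with 10% FBS, 37 °C, 5% CO₂, then exposed to graded compound concentrations for 72 h. CCK-8 solution added for a further 4 h; absorbance read at 450 nm. IC₅₀ from four-parameter logistic fit; adriamycin, etoposide and camptothecin as positive controls.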
In general terms: Tetrazolium dyes change colour on reduction, which living cells bring about.

Data set [3] is described as follows: Cytotoxicity against human NCI-N87 cells assessed as reduction in cell growth after 72 hrs by CCK8 assay. Format: functional, cell-based. The note with it: NCI-N87, 72 h. The gist of the method: as §1
For data set [4], the target named is T1, DNA topoisomerase 2-alpha. Kind of data set: Inhibition of human topoisomerase-2 alpha at 20 uM using supercoiled pBR322 DNA as substrate after 30 mins by agarose gel electrophoresis relative to control.
Data set [5] concerns the target T1, DNA topoisomerase 2-alpha. Kind of data set: Inhibition of human topoisomerase-2 alpha at 100 uM using supercoiled pBR322 DNA as substrate after 30 mins by agarose gel electrophoresis method relative to control.
Data set [6] in a line: Cytotoxicity against human HCT15 cells assessed as reduction in cell growth after 72 hrs by CCK8 assay. Format: functional, cell-based. To be noted: HCT-15, 72 h. The gist of the method:
as §1

A short description of data set [7]: Cytotoxicity against human T47D cells assessed as reduction in cell growth after 72 hrs by CCK8 assay. Format: functional, cell-based. The gist of the method:
as §1

Data set [8] has as its target T1, DNA topoisomerase 2-alpha. Kind of data set: Poisoning activity at human topoisomerase-2 alpha assessed as stabilization of enzyme-pBR322 DNA cleavage complex by measuring linear DNA formation at 100 uM after 30 mins by agarose gel electrophoresis. The note with it: 0.5 h.
The target in data set [9] is T1, DNA topoisomerase 2-alpha. Kind of data set: Poisoning activity at topoisomerase-2 alpha in human T47D cells assessed as induction of DNA damage by measuring comet formation at 5 to 10 uM after 24 hrs by SYBR Green staining based inverted fluorescence microscopic analysis. In kind it is cell-based. The gist of the method:
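Alkaline comet assay: T47D cells seeded in six-well plates, treated at ~70% confluence with 5 or 10 µM compound for 24 h, trypsinized, embedded in low-melting agarose. Lysis 30 min at 4 °C, alkaline unwinding (pH>13) 30 min, electrophoresis 20 min at 15 V, SYBR Green stain; imaged by inverted fluorescence microscopy, percent DNA in tail quantified.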

One may read the inhibition as the change of the read-out against control, counted positive when it falls. In general, pIC50 refers to the IC50 on a negative log10 scale, so that one unit is a factor of ten.

T1 sequence (P11388 whole entry): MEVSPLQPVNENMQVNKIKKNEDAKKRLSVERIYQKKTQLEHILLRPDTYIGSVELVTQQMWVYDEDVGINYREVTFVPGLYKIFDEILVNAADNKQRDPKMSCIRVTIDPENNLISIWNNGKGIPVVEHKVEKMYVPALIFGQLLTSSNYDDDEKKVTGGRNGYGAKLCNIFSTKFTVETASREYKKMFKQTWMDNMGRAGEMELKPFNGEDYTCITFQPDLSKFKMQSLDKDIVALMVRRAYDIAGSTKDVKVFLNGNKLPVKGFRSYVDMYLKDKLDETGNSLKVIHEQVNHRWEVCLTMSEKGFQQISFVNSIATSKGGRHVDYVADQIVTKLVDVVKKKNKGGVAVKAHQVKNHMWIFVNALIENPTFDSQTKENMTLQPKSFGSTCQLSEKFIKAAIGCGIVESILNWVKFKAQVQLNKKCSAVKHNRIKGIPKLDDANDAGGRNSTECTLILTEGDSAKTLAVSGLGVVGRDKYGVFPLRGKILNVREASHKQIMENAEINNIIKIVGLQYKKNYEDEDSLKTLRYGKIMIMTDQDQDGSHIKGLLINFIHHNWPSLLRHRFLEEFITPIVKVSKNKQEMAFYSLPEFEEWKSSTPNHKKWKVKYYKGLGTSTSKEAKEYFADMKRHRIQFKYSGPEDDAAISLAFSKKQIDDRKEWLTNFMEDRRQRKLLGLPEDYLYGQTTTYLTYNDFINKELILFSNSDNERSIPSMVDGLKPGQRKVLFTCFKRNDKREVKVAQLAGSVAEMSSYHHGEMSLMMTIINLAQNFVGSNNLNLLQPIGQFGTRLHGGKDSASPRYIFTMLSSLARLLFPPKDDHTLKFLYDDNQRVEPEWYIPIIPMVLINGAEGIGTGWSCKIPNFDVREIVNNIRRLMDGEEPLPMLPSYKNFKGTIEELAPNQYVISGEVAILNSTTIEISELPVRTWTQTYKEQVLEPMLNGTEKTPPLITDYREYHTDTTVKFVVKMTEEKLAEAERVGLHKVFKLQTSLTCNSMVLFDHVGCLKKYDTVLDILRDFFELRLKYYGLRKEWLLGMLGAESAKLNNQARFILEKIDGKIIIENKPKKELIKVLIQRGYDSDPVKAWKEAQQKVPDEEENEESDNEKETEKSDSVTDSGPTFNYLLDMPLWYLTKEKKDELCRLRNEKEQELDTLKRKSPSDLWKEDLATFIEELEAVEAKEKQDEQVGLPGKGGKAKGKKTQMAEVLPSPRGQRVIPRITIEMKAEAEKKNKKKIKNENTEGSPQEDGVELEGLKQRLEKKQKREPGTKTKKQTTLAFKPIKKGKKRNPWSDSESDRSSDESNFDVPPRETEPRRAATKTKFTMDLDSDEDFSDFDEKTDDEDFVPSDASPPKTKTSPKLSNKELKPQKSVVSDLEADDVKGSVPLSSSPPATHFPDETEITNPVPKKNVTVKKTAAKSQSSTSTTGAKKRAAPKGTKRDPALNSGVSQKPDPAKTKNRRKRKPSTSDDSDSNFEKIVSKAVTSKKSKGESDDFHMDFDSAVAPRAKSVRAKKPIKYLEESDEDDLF

Consider `CCCCNCC(O)COc1cc(OCCc2cccc(Cl)c2)c2c(=O)c3ccccc3oc2c1` (stereo not given), for which the inhibition result in data set [1] is “Active”. In addition, the pIC50 in [2] was 5.59; in data set [3] it was 6.42; in [6], 5.64; in [7], 5.76. Also, the inhibition in data set [4] turned out to be 16.6%; in data set [5], 46.2%.

On to `CCCCNCC(O)COc1cc(OCCc2ccc(Cl)cc2)c2c(=O)c3ccccc3oc2c1` (stereo not given), for which, in data set [1], the inhibition entry is “Active”. Further, the negative logarithm of the IC50 (pIC50) in data set [2] was 5.86; in data set [3], 5.44; in [6] it was 5.67; in data set [7], 6.20. The inhibition in [4] was 23 to 23.3%; in data set [5] it was 94.4%.

For the compound `CCCCNCC(O)COc1cc(OCc2ccccc2)c2c(=O)c3cccc(OC)c3oc2c1` (stereo not given), the pIC50 was 5.65 in data set [2], 5.91 in data set [3], 5.68 in data set [6] and 5.62 in data set [7]. The figures for the inhibition in data set [4] and in [5] were 11.1% and 51.6%, respectively.

For `CCCCNCC(O)COc1cc(OCc2ccccc2)c2c(=O)c3ccccc3oc2c1` (stereo not given), the negative logarithm of the IC50 (pIC50) in data set [2] was 5.15; in data set [3], 5.84; in data set [6], 5.51; in data set [7], 5.55. For the same compound, the inhibition in [4] came out at 22.2%; in data set [5], 65.4%.

As for `CCCCNCC(O)COc1cc(OCCc2cccc(Cl)c2)c2c(=O)c3cccc(OC)c3oc2c1` (stereo not given), in data set [1], the inhibition entry was “Active”. Moreover, the pIC50 is 5.59 in [2], 6.40 in data set [3], 5.83 in data set [6] and 6.72 in data set [7]. For the same compound, the inhibition in data set [4] was 20.4%; in [5], 62.8%.

For `CCCCNCC(O)COc1cc(OCc2cccc(C(F)(F)F)c2)c2c(=O)c3cccc(OC)c3oc2c1` (stereo not given), the pIC50 was 5.58 in data set [2], 5.70 in data set [3], 5.58 in data set [6] and 5.70 in [7]. The inhibition stood at 14.2% in data set [4] and 58.1% in data set [5].

For the compound `CCCCNCC(O)COc1cc(OCc2cccc(Cl)c2)c2c(=O)c3cccc(OC)c3oc2c1` (stereo not given), the pIC50 was 5.62 in [2], 5.94 in data set [3], 5.80 in [6] and 6.17 in [7]. Also, the inhibition was 6.3% in data set [4] and 45.4% in [5].

With `CCCCNCC(O)COc1cc(OCc2cccc(C(F)(F)F)c2)c2c(=O)c3ccccc3oc2c1` (stereo not given), the pIC50 in data set [2] is 5.65; in data set [3], 6.62; in [6], 5.61; in data set [7] it was 6.85. Further, the inhibition in [4] came to 9.3%; in [5] it was 64.6%.

As for `CCCCNCC(O)COc1cc(OCc2cccc(OC)c2)c2c(=O)c3cccc(OC)c3oc2c1` (stereo not given), the pIC50 is 5.64 in data set [2], 5.88 in data set [3], 5.76 in [6] and 5.87 in [7]. Moreover, the inhibition in data set [4] worked out at 12.4%; in data set [5] it was 41.6%.

Regarding `COc1cc([C@@H]2c3cc4c(cc3[C@@H](O[C@@H]3O[C@@H]5CO[C@@H](C)O[C@H]5[C@H](O)[C@H]3O)[C@H]3COC(=O)[C@H]23)OCO4)cc(OC)c1O` [ETOPOSIDE], the outcome in [8] and in data set [9] was Active. For the same compound, the pIC50 in data set [2] is 5.00; in data set [3], 5.89; in [6] it was 5.97; in data set [7], 5.55. Besides, in [4], the inhibition turned out to be 45.6%.

`CCCCNCC(O)COc1cc(OCc2ccc(OC)cc2)c2c(=O)c3ccccc3oc2c1` (stereo not given): the pIC50 in data set [2] is 5.32; in data set [3] it was 5.74; in data set [6], 5.66; in data set [7], 5.85. Moreover, the inhibition is 21.1% in [4] and 55.9% in [5].
